# Shown are actives, neighbours in structure and some others; about 29% of the full set was active somewhere.
# CYP2C9 activ: increases human cytochrome P450 2C9 activity | recombinant CYP2C9, luciferin-H conversion, luminescence; hits give high values; factor 1 = untreated enzyme, 0 = blocked | AID 1024 | activation factor at 5 µM | P11712 | actives 1.4% (n = 96,000);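 active means activation factor of 2 or more for CYP2C9 at a 5 µM dose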
# E coli WT exp: growth inhibitors of E. coli BW25113 wild type; actives 0.15% (n = 98,000); AID 710; growth inhibition, % at 100 µM; OD600 absorbance;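 active means growth inhibition above about 50% at one test dose, limit read from the data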;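 further: growth measured after 20 h incubation at 37 °C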
# Ecoli tolC: growth inhibitors of E. coli BW25113 tolC mutant | OD615 | growth inhibition, % at 10 µM (by protocol) | actives 2.2% (n = 65,000) | AID 573;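 active means growth inhibition at or above a cutoff equal to the mean over every tested compound plus 3 SD, cut at about 60% in these data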;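 further: growth measured after 20 h incubation at 37 °C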
#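 Test system: tolC-deleted E. coli BW25113 | Medium: LB with kanamycin 50 µg/mL | Compound dosing: Single concentration, 10 µM final per compound | Schedule: 37 °C, 20 h exposure | Measured by: OD at 615 nm | Evaluation: Percent growth inhibition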
# CYP2C19 act: cytochrome P450 2C19 (human) activation | P33261 | recombinant CYP2C19, luciferin-H EGE luminescence; hits give high values; 0 = fully inhibited enzyme, 1 = untreated enzyme | activation factor at 5 µM | 96,000 tested, under 10 active | AID 1025;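 active means activation factor of at least 2 at 5 µM in the primary screen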
# Target sequence (P33261 whole entry, looked up): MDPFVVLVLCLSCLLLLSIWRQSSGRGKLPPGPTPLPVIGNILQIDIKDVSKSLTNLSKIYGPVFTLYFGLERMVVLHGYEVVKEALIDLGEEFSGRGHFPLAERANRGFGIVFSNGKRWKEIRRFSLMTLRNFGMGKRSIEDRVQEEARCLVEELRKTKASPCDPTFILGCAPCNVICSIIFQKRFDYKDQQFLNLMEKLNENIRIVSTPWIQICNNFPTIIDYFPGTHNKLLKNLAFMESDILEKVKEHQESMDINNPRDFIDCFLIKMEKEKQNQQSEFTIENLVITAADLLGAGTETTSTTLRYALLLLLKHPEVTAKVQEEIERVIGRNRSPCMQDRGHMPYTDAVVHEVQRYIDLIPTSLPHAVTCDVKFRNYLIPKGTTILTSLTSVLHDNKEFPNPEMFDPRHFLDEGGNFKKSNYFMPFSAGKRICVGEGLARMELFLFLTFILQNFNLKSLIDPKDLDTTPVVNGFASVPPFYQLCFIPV
# CYP2C9 inhib: blocks human cytochrome P450 2C9. inhibition, % at 5 µM. actives 20% (n = 96,000). P11712. CYP2C9 Supersomes, luciferin-H conversion, luminescence;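 active means blocking of liver enzyme CYP2C9 beyond about 50% at 5 µM, limit read from the data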
# CYP2C19 inh: inhibitors of human CYP2C19; P33261; CYP2C19 Supersomes, luciferin-H EGE luminescence, 30 min; inhibition, % at 5 µM; actives 21% (n = 96,000);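 active means CYP2C19 inhibition above a set limit at 5 µM in the primary screen, cut at about 50% in these data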
# A number is an active result; - = inactive; . = no result shown.
SMILES,CYP2C9 activ,E coli WT exp,Ecoli tolC,CYP2C19 act,CYP2C9 inhib,CYP2C19 inh
O=C(COC(=O)C12CC3CC(CC(C3)C1)C2)NCCc1ccccc1,-,-,.,-,85,53
CCOC(=O)CN(C(=O)CSc1nnc(CNc2ccc(F)cc2)o1)c1ccccc1,-,-,-,-,77.6,59.4
COc1ccc(-c2oc(NC(=O)CSc3ncn[nH]3)c(C#N)c2-c2ccc(OC)cc2)cc1,-,-,.,-,70,-
COc1cc(C)c(CNc2cccc(C)c2)cc1C,-,-,.,-,71,93
COc1ccc(CN2CCCCC2C(=O)Nc2ccc(OC)c(OC)c2)cc1OC (stereo not given),-,-,-,-,-,-
CC1CCCCC1NC(=O)CSc1nnc(COc2ccccc2Cl)o1 (stereo not given),-,-,-,-,-,-
O=S1(=O)CCN2C(=N1)Sc1c2ccc2c1CCCC2,-,-,-,-,-,70
Oc1ccc(-c2nc3cnccn3c2Nc2ccc3c(c2)OCCO3)cc1,-,-,-,-,96,98
O=C(Nc1ccccn1)C1(c2ccccc2)CCCC1,-,-,-,-,58.9,80.9
O=C(CN(Cc1ccccc1)S(=O)(=O)c1ccccc1)NC1CC1,.,.,-,.,.,.
CO/N=C(/CNC(=O)c1ccc(F)cc1)c1ccc(Cl)cc1,-,-,.,-,64,86
CSc1nc2ccccc2n1Cc1c(Cl)cccc1Cl,-,-,.,-,56,52
COc1ccc(N2CCN(C(=O)CCCn3c(=O)[nH]c4cc(Cl)ccc4c3=O)CC2)cc1,-,-,.,-,52.8,-
CC(=O)N1CCN(c2ccc(NCc3ccc4c(c3)OCO4)cc2)CC1,-,-,-,-,-,-
CC(OC(=O)CCc1nc2ccccc2c(=O)[nH]1)C(=O)NCc1ccc2c(c1)OCO2 (stereo not given),.,-,-,.,.,.
CC(C)c1nc2sc3c(SCC(=O)NCc4ccco4)ncnc3c2c2c1CCC2,-,-,-,-,70,59
c1ccc(Cn2nnnc2C(c2cccs2)N2CCc3ccccc3C2)cc1 (stereo not given),-,-,-,-,70,92
Cc1cccc(C(=O)/C=C2/c3ccccc3CC(C)(C)N2C)c1,-,-,.,-,85.2,86.8
CC(C)Nc1nnc(SCC(=O)c2c(N)n(Cc3ccccc3)c(=O)n(C)c2=O)s1,-,-,.,-,58,-
CC(C)(C)NC(=O)C12CCC(C)(c3nc4ccccc4nc31)C2(C)C (stereo not given),-,-,.,-,-,-
CCC(=O)N1CCN(c2ccc(NC(=O)c3c(F)c(F)c(OC)c(F)c3F)cc2)CC1,-,-,.,-,-,-
CCOC(=O)NC(O)C(=O)c1cccs1 (stereo not given),-,-,-,-,-,-
Cc1ccc(CNC(=O)C23CN(Cc4ccccc4)CC2C(c2ccc([N+](=O)[O-])cc2)=NO3)cc1 (stereo not given),-,-,.,-,-,58
COc1ccc(CNC(=O)CSc2ncn[nH]2)cc1,-,-,-,-,-,65
CCn1c(CNc2ccccc2Cl)nnc1SCC(=O)OC1CCCCC1,-,-,73,-,-,70
SMILES,CYP2C9 activ,E coli WT exp,Ecoli tolC,CYP2C19 act,CYP2C9 inhib,CYP2C19 inh
CCOC(=O)Cc1[nH]nc2c1C(C1C=CCCC1)C(C#N)=C(N)O2 (stereo not given),-,-,-,-,71,87
Cc1ccc(OCCCn2ccnc2)cc1C,-,-,.,-,96.1,100.4
O=C(COC(=O)C1CC2C=CC1C2)NCc1ccco1 (stereo not given),-,-,-,-,-,64.0
Cc1ccc(C(=O)CC2SC(N)=NC2=O)cc1 (stereo not given),-,-,.,-,-,-
CC1(C)NC(=O)N(CCOCCOc2ccccc2)C1=O,-,-,.,-,-,-
CC1Cc2ccccc2N1C(=O)COC(=O)c1ccc(S(=O)(=O)N(C)C)cc1 (stereo not given),-,-,-,-,-,-
O=C1OCCC1Sc1nc2cc(Cl)ccc2s1 (stereo not given),2.6,-,-,-,-,92
CSC1=C(C#N)C(c2ccc(C(C)C)cc2)CC(=O)N1 (stereo not given),-,-,-,-,-,-
COc1ccc(C(=O)N=c2sc3c(C)ccc(OC)c3n2C)cc1,-,-,.,-,53,-
O=C(c1ccc(Cl)cc1)C1CCN(C(=O)C2CC2)CC1,-,-,.,-,-,82.7
Cc1cc(-c2nc3cccnc3s2)ccc1NS(=O)(=O)c1ccc2c(c1)OCCO2,-,-,.,-,96,-
COc1ccc(C(=O)c2c(C(F)(F)F)oc3c2C(=O)c2ccccc2C3=O)cc1,-,-,.,-,78,75
CSCSC1=C(C#N)C(c2ccc(Cl)cc2)C(C(C)=O)=C(C)N1 (stereo not given),-,-,96,-,100,98
O=C(NCc1ccncc1)/C(=N/O)c1ccccc1,-,-,-,-,-,-
CCCSC1=C(C#N)C(c2ccc(OC)cc2)C2=C(CC(C)(C)CC2=O)N1 (stereo not given),-,-,-,-,-,-
Cc1nc(SCC(=O)N(C)C2CCCCC2)[nH]c(=O)c1Cc1ccccc1,-,-,.,-,69.0,59.8
c1ccc2c(c1)nc(N1CCOCC1)c1nncn12,-,-,.,-,-,-
Cn1c(=O)[nH]c(=O)c2c1nc(NCCCO)n2Cc1ccc(F)cc1,-,-,-,-,-,-
CCOc1ccccc1NC(=S)N1CCC(NC(=O)NC23CC4CC(CC(C4)C2)C3)CC1,-,-,.,-,-,-
COC(=O)c1ccc(C2/C(=C(/O)c3ccc(OC)cc3)C(=O)C(=O)N2Cc2ccco2)cc1 (stereo not given),.,.,-,.,.,.
O=C(Oc1ccc(-c2ccccc2)cc1)N1CCOCC1,-,-,-,-,-,-
CCNC(=O)c1ccc(-n2nc(C)cc2-c2ccccc2)cc1,-,-,.,-,-,-
CCOc1ccccc1Oc1coc2cc(O)ccc2c1=O,3.1,-,-,-,-,-
O=C(Nc1nnc(SCC(=O)N2CCCCC2)s1)c1cccs1,-,-,-,-,-,-
O=C(Cn1cnc2c(nnn2Cc2ccc(F)cc2)c1=O)NCC1CCCO1 (stereo not given),.,.,-,.,.,.
SMILES,CYP2C9 activ,E coli WT exp,Ecoli tolC,CYP2C19 act,CYP2C9 inhib,CYP2C19 inh
COC(=O)c1sccc1-n1cccc1C(=O)NCc1ccccc1,-,-,.,-,-,-
CC(C)CCn1nnnc1C(c1ccccc1)N1CCN(C)CC1 (stereo not given),-,-,-,-,-,-
Cc1ccc(-n2c(CSc3nc(C)cc(C)n3)nnc2SCC(=O)Nc2nccs2)cc1,.,.,-,.,.,.
O=C1C2CC=CCC2C(=O)N1c1ccc(Cc2ccncc2)cc1 (stereo not given),-,-,-,-,85,68
CCn1c(SCCOc2ccc(OC)cc2)nnc1C(CO)NC(=O)c1ccc(OC)cc1 (stereo not given),-,-,-,-,88.4,63.6
O=C(C1CCCCC1)N1CCCn2c1nc1ccccc12,-,-,-,-,-,-
CCOC(=O)C1=C(c2cccc(F)c2)NC(=S)NC1C (stereo not given),-,-,.,-,-,71.5
CCOc1ccc2sc(NS(=O)(=O)c3ccc(OC)c(OC)c3)nc2c1,-,-,-,-,92,-
C=CCn1c(SC2CCOC2=O)nc2sc(CC)cc2c1=O (stereo not given),-,-,.,-,-,-
CCOC(=O)N1CCN(c2nc3ccccc3nc2C(C#N)S(=O)(=O)c2ccc(C)cc2)CC1 (stereo not given),-,-,77,-,92,-

# Source: PubChem BioAssay
